Reference: article PMC3124385 (Clinical pharmacology and therapeutics, 2011)
Read-outs that look alike come from different tables or passages of the source. Starred links: 1 amine or outer side, 2 acyl side, 3 side chain; linkers in the order of their positions; H or OH if unused. Positions of bridges follow the written chain, without caps; N, C: chain ends. Non-standard residues stand in square brackets, D forms with d. Residues, ends and D or L forms follow the SMILES beside them. *: point of attachment. pTerphenylCO(4''-OnC5H11) = CCCCCOc1ccc(-c2ccc(-c3ccc(C(=O)*)cc3)cc2)cc1; Orn(4R-OH,5R-OH) = O=C([C@H](C[C@@H](O)[C@@H](O)N[*:3])N[*:1])[*:2]; hTyr(3S-OH,4S-OH) = N[C@H](C(=O)O)[C@H](O)[C@@H](O)c1ccc(O)cc1; Pro(3S-OH,4S-Me) = C[C@H]1CN[C@H](C(=O)O)[C@H]1O; Hyp = O=C(O)[C@@H]1C[C@@H](O)CN1

Columns and labels:
[1] = ref [12], cited from earlier work
[2] = Safety: adverse events and clinical laboratory tests in infants and neonates; type: in vivo, human
[3] = test system: cytochrome P450 enzymatic system; settings: ref [10]; cited from earlier work
[4] = ref [10], cited from earlier work
[5] = type: in vivo, human; settings: for C24 LD, trough (24 h) concentration after the loading dose / Cmax LD, maximum concentration after loading dose: after 3 mg/kg IV loading dose, day 1, plasma LC-MS/MS
Method in brief: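 IV infusion over 60 min (≤1.1 mg/min): 3 mg/kg loading dose day 1, then 1.5 mg/kg daily up to day 5. Infants got a 20% alcohol-based form and neonates an alcohol-free water-for-injection form. Venous plasma drawn day 1 (predose, end-infusion, 20–24 h) and days 3–5 (predose to 18–24 h), kept at −80°C, assayed by LC-MS/MS (0.05–20.0 μg/ml). Noncompartmental analysis of doses 3–5; AUC by linear trapezoidal rule; CL = dose/AUC.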

## CCCCCOc1ccc(-c2ccc(-c3ccc(C(=O)N[C@H]4C[C@@H](O)[C@@H](O)NC(=O)[C@@H]5[C@@H](O)[C@@H](C)CN5C(=O)[C@H]([C@@H](C)O)NC(=O)[C@H]([C@H](O)[C@@H](O)c5ccc(O)cc5)NC(=O)[C@@H]5C[C@@H](O)CN5C(=O)[C@H]([C@@H](C)O)NC4=O)cc3)cc2)cc1 [anidulafungin, Anidulafungin] ({pTerphenylCO(4''-OnC5H11)}-[Orn(4R-OH,5R-OH)]T[Hyp][hTyr(3S-OH,4S-OH)]T[Pro(3S-OH,4S-Me)]; lactam 1-C)
[1]; older children (1.5 mg/kg/day) and adults (100 mg/day)
  AUCss of older children and adults: 100000 ng·h/mL
[1]; other pediatric patients
  half life in other pediatric patients: 20 to 24 h
[2]; eight out of 15 subjects, neonates and infants
  subjects who experienced at least one adverse event: 53%
[2]; other infant with worsening hyperbilirubinemia, baseline 9.1 mg/dL
  maximum bilirubin level during study drug administration: 10.4 mg/dL
[3]
  metabolism by the cytochrome P450 enzymatic system: not metabolized by the cytochrome P450 enzymatic system
[4]; [11]
  hepatic metabolism: lacks significant hepatic metabolism
[4]
  degradation in the blood: undergoes chemical degradation in the blood
  renal clearance: not renally cleared
[5]; comparing trough concentrations after the loading dose and those obtained after multiple doses
  drug accumulation after multiple anidulafungin doses: not apparent
[5]; human, plasma, iv, 1.5 mg/kg
  Cmax: 4200 ng/mL
[5]; human, plasma, iv, 3 mg/kg
  Cmax: 5000 ng/mL
  level at 24 h: 2100 ng/mL
[5]; scatter plot, Figure 3, neonates and infants
  trend in weight-adjusted clearance (CLss) with changes in postmenstrual age: No trend was observed
[5]; subject 4, neonate
  C24 LD, trough (24 h) concentration after the loading dose: 2.1 µg/mL
  Cmax LD, maximum concentration after loading dose: 4000 ng/mL
[5]; subject 6, neonate
  C24 LD, trough (24 h) concentration after the loading dose: 3.2 µg/mL
  Cmax LD, maximum concentration after loading dose: 5900 ng/mL
[5]; subject 8, neonate
  C24 LD, trough (24 h) concentration after the loading dose: 1.9 µg/mL
  Cmax LD, maximum concentration after loading dose: 4900 ng/mL
[5]; subject 9, infant
  C24 LD, trough (24 h) concentration after the loading dose: 2.3 µg/mL
  Cmax LD, maximum concentration after loading dose: 7100 ng/mL
[5]; subject 10, infant
  C24 LD, trough (24 h) concentration after the loading dose: 2.4 µg/mL
  Cmax LD, maximum concentration after loading dose: 5000 ng/mL
[5]; subject 11, infant
  C24 LD, trough (24 h) concentration after the loading dose: 1.9 µg/mL
  Cmax LD, maximum concentration after loading dose: 6800 ng/mL
